RGS8-Gao: regulators of human RGS8-Galphao interaction | multiplexed bead flow cytometry, RGS8-Galphao binding; actives lie on both sides | response (percent of control binding), % at 10 µM | actives 0.34% (n = 220,000) | AID 1423; in the data active = response below about 60% or above about 140%; inactive = in between;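 note: Galphao activated as the GDP aluminium fluoride complex binding bead-coupled RGS8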
RGS7-Gao reg: regulators of human RGS7-Galphao interaction. actives 0.35% (n = 220,000). P09471. Multiplexed bead flow cytometry, RGS7-Galphao binding; actives lie on both sides. binding response (% of control), % at 10 µM; in the data active = binding response below about 49% or above about 150%; inconclusive = no clear call, values can overlap the other calls; inactive = in between;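 note: fluorescent Galphao held in activated GDP-AlF4 state binding bead-coupled RGS7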
RGS16-Gao: RGS16-Galphao interaction regulator (human). O15492+P09471. bead-based flow cytometry RGS16-Galphao binding, fluorescence; actives lie on both sides. binding response (% of control), % at 10 µM. actives 0.38% (n = 220,000). AID 1441;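 note: Galphao activated by GDP with aluminum fluoride before binding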
Target sequence (O15492 whole entry, looked up): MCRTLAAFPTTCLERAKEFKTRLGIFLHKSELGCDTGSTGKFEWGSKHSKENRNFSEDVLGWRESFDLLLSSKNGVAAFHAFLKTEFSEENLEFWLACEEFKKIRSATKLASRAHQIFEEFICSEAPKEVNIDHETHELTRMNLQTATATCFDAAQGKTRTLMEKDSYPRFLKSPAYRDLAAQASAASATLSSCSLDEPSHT
Target sequence (P09471 whole entry, looked up): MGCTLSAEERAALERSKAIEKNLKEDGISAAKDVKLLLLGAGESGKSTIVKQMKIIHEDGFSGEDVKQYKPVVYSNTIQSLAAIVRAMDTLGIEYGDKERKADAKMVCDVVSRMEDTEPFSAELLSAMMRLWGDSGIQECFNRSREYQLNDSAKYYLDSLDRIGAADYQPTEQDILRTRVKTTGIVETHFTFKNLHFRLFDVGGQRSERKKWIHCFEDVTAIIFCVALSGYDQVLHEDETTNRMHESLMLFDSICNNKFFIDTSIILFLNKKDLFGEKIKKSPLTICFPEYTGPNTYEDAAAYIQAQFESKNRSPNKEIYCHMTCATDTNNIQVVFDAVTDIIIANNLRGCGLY
Biofilm kill mix: mixtures killing C. albicans biofilm. C. albicans biofilm persisters + clotrimazole, fluorescence viability; primary screen in compound mixtures of four per well. inhibition, % at 7.6 µM. actives 0.02% (n = 120,000);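 active = inhibition above 30.3% in the primary screen of four-compound pools, then above 30% when the compound was retested; inconclusive = passed the primary limit but could not be retested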;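 note: compounds exposed to preformed 24 h biofilms for 48 h; 0% = untreated biofilm control and 100% = clotrimazole plus chlorhexidine kill blank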
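Test system: C. albicans biofilms. Buffer or medium: RPMI/MOPS medium, pH 7.0. Timing: 48 h compound exposure at 37 °C. Technique: Alamar Blue fluorescence. Evaluation: percent inhibition of biofilm viability.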
RGS4-Gao reg: modulates binding of RGS4 to human Galphao; Multiplexed bead flow cytometry; actives lie on both sides; binding response (% of control), % at 10 µM; actives 0.33% (n = 220,000); AID 1415; in the data active = binding response below about 49% or above about 150%; inactive = in between;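 note: fluorescent Galphao activated with aluminum fluoride binding bead-coupled RGS4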
RGS4-Gao HTS: modulates binding between human RGS4 and Galphao. RGS4–Galpha-o binding response, % at 10 µM. actives 99% (n = 1,600). shares compounds with RGS16-Gao. multiplexed bead flow cytometry, RGS–Galpha-o binding;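 note: fluorescently labeled Galpha-o bound to GDP with aluminium fluoride binding biotinylated RGS beads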
Biotin-avidin: biotin-avidin bead binding disruption counter-screen; shares compounds with RGS16-Gao; streptavidin beads, fluorescein-biotin binding, flow cytometry; inhibition, % at 10 µM; 1,700 tested, under 10 active; AID 1783;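 active = inhibition above 50%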;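 note: median green fluorescence of gated singlet beads compared with DMSO control wells; 0% = DMSO wells and 100% = complete loss of bead fluorescence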
RGS8-Gao confirm: RGS8-Galphao interaction regulation, single point confirmation; shares compounds with RGS16-Gao; bead-based flow cytometry RGS8-Galphao binding, fluorescence; actives lie on both sides; binding response (% of control), % at 10 µM; actives 3% (n = 1,700); in the data active = binding response below about 72% or above about 130%; inactive = in between;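 note: Galphao activated as GDP AlF4 complex before binding bead RGS8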
RGS7-Gao single: RGS7-Galphao interaction regulation, single point confirmation; AID 1837; bead-based flow cytometry RGS7-Galphao binding; actives lie on both sides; shares compounds with RGS16-Gao; response (percent of control binding), % at 10 µM; actives 7.8% (n = 1,700); in the data active = response below about 75% or above about 130%; inactive = in between;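 note: fluorescent Galphao activated with GDP and aluminum fluoride binding bead-coupled RGS7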
RGS16-Gao single: confirmation of regulators of human RGS16-Galphao interaction | response (% of control binding), % at 10 µM | actives 4% (n = 1,700) | shares compounds with RGS16-Gao | bead-based flow cytometry, RGS16-Galphao binding; actives lie on both sides; in the data active = response below about 74% or above about 130%; inactive = in between;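 note: Galphao activated as the GDP aluminium fluoride complex binding bead-coupled RGS16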
RGS4-Gao single: RGS4-Galphao interaction regulation, single point confirmation; binding response (% of control), % at 10 µM; RGS4-Galphao binding, multiplexed bead flow cytometry; actives lie on both sides; shares compounds with RGS16-Gao; actives 4% (n = 1,700); in the data active = binding response below about 74% or above about 130%; inactive = in between
RGS19-Gao single: confirmation of regulators of human RGS19-Galphao interaction. response (percent of control binding), % at 10 µM. bead-based flow cytometry RGS19-Galphao binding; actives lie on both sides. shares compounds with RGS16-Gao. actives 5% (n = 1,700); in the data active = response below about 50% or above about 160%; inactive = in between;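 note: 100% = no compound control and 0% = blank background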
* = called active by the depositor; i = inactive; ? = inconclusive; nt = no result shown; [ ] = another dose, or the depositor's remark. This is a sample that favours compounds with a hit; in the whole collection about 0.74% have one here. Unless noted, the rule behind the calls is not given here.

SMILES	RGS8-Gao	RGS7-Gao reg	RGS16-Gao	Biofilm kill mix	RGS4-Gao reg	RGS4-Gao HTS	Biotin-avidin	RGS8-Gao confirm	RGS7-Gao single	RGS16-Gao single	RGS4-Gao single	RGS19-Gao single
CC(=O)N(O)CCCCCNC(=O)CCC(=O)N(O)CCCCCNC(=O)CCC(=O)N(O)CCCCCN	51.4*	55.1	35.0	16.2	60.5	60.5*	-1.7	53.2*	57.5*	42.2*	56.6*	63.8
Nc1nc(Sc2c([N+](=O)[O-])cc(C(F)(F)F)cc2[N+](=O)[O-])n[nH]1	99.2	?	99.1	13.3	103.6	nt	nt	nt	nt	nt	nt	nt
COCCCNCCCOc1ccc(C)cc1Br	111.7	102.5	123.4	-7.7	100.3	nt	nt	nt	nt	nt	nt	nt
CC(C)(C)c1nnc2sc(SCC(=O)c3ccccc3)nn2c1=O	102.3	105.7	100.3	nt	101.1	nt	nt	nt	nt	nt	nt	nt
Cc1c(CNCC(C)c2ccccc2)c(C(=O)O)c(C)n1Cc1ccccc1 (stereo not drawn)	100.6	93.0	94.9	12.7	97.8	nt	nt	nt	nt	nt	nt	nt
Cc1ccc(-n2ncc3c(=O)[nH]c(SCC(=O)N4CCCC4)nc32)cc1C	103.2	101.6	106.4	-3.1	101.7	nt	nt	nt	nt	nt	nt	nt
N#Cc1cccc(C#N)c1Oc1ccc(S(=O)(=O)Nc2ccc(Cl)cc2)cc1	103.4	?	103.2	11.6	103.6	nt	nt	nt	nt	nt	nt	nt
O=S(=O)(Nc1cccc(-c2nc3cccnc3s2)c1)c1ccc2c(c1)CCCC2	103.3	104.6	101.1	19.0	104.3	nt	nt	nt	nt	nt	nt	nt
CCOC(=O)N1CCN(C(=O)CN(Cc2ccc(Cl)cc2)S(=O)(=O)c2ccc(C)cc2)CC1	99.2	91.7	nt	nt	97.8	nt	-0.8	97.2	97.3	98.0	100.0	93.1
O=C(CCN1C(=O)/C(=C/c2ccccc2Cl)SC1=S)NC1=NCCS1	157.3*[activator]	122.2	306.7	19.7	127.0	127.0*	2.2	105.5	97.9	100.8	97.8	95.4
O=C(CSc1ncn[nH]1)c1cc2ccccc2o1	111.9	243.0*[activator]	219.4*[activator]	2.4	265.4*[activator]	nt	-0.7	98.2	99.9	96.1	96.0	70.2
C=CCNCCCOc1ccc(C)cc1Br	89.6	95.1	24.1*	9.2	89.8	89.8*	-0.6	105.0	102.0	108.7	102.2	141.6
CNC(=O)c1ccsc1NC(=O)c1coc2ccccc2c1=O	12.0*	-6.6*	1.6*	16.8	9.9*	nt	-0.2	100.2	89.5	98.6	92.7	77.7
CCCCNc1ccc(C(=O)O)cc1	100.3	?	100.0	24.0	104.4	nt	nt	nt	nt	nt	nt	nt
CC1CN(S(=O)(=O)c2ccc(C(=O)Nc3nnc(-c4ccccn4)o3)cc2)CC(C)O1 (stereo not drawn)	12.5*	-18.3*	9.5*	14.0	15.3*	nt	-1.6	101.2	101.1	99.9	100.5	113.7
Cc1nc2c(cc1C#N)C(=O)c1ccccc1-2	73.8	85.1	17.9*	6.9	86.1	86.1*	-0.9	98.3	99.1	99.3	99.0	96.8
CCOC(=O)CSc1nc2ccccc2c(=O)n1CC1COc2ccccc2O1 (stereo not drawn)	0.8*	-13.9*	-137.7	nt	-25.9*	nt	-5.8	115.6	130.4*[activator]	120.2	123.7	122.3
Cc1c(N2CCCC2)cc2c(c1NC(=O)c1ccccc1Cl)C(C)(C)CC2(C)C	130.4	?	154.8	16.8	155.8*[activator]	nt	-0.9	98.2	79.8	95.2	94.6	74.5

Screens from PubChem BioAssay.
